Values after ≈ are worked out from the molar mass of the structure shown.
How the values were obtained:
[1] = Selectivity index, ratio of IC50 for C57BL/6 mouse peritoneal macrophages to MIC for Cryptococcus neoformans ATCC 24067
Method in brief: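 SI = IC50/MIC. Thioglycollate-elicited peritoneal macrophages from C57BL/6 mice are seeded at 1 x 10^5/well. They are exposed for 48 h at 37°C to eight concentrations from 100 to 0.0128 µM. Viability read by MTT versus 0.5% DMSO control, triplicate in two experiments.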

Cryptococcus neoformans [2] = assay: Antifungal activity against Cryptococcus neoformans VM-MCMMPI after 48 to 72 hrs by broth microdilution method; format: functional
Method in brief: (§1)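 CLSI M27-A3 broth microdilution. Isolates subcultured twice on SDA, 48 h at 35°C. Saline suspension adjusted to 70% transmittance at 530 nm, then diluted to 1-5 x10^3 cells/mL in RPMI with L-glutamine, 0.165 M MOPS, pH 7.0. Compounds in DMSO, tested at […]. 35°C for 48-72 h. MIC read visually as the lowest concentration giving an optically clear well.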

Cryptococcus neoformans [3] = assay: Antifungal activity against Cryptococcus neoformans 27JF after 48 to 72 hrs by broth microdilution method; format: functional; method in brief: as §1
[4] = system: Cryptococcus gattii species complex; assay: Antifungal activity against Cryptococcus gattii ICB181 after 48 to 72 hrs by broth microdilution method; format: functional, Cryptococcus bacillisporus
Method in brief: (§2)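 CLSI M27-A3 broth microdilution in RPMI with L-glutamine, buffered to pH 7.0 with 0.165 M MOPS. Colonies grown twice on SDA, 48 h at 35°C. Inoculum set to 70% transmittance at 530 nm, then diluted to 1-5 x10^3 cells/mL. Test agents dissolved in DMSO, serially diluted, tested at 0.1 to 62.5 µM. Plates held at 35°C for 48-72 h. MIC is the lowest concentration giving an optically clear well, read visually against drug-free growth controls.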

[5] = system: Cryptococcus gattii species complex; assay: Antifungal activity against Cryptococcus gattii L28/02 after 48 to 72 hrs by broth microdilution method; format: functional, Cryptococcus bacillisporus; method in brief: as §2
[6] = system: Cryptococcus bacillisporus; assay: Antifungal activity against Cryptococcus gattii ATCC 32608 after 48 to 72 hrs by broth microdilution method; format: functional; method in brief: as §2
Cryptococcus neoformans [7] = assay: Antifungal activity against Cryptococcus neoformans CN31 after 48 to 72 hrs by broth microdilution method; format: functional; method in brief: as §1
Cryptococcus neoformans [8] = assay: Antifungal activity against Cryptococcus neoformans ATCC 62066 after 48 to 72 hrs by broth microdilution method; format: functional
[9] = Selectivity index, ratio of IC50 for African green monkey Vero cells to MIC for Cryptococcus neoformans ATCC 24067; format: toxicity, cell-based
Cryptococcus neoformans [10] = assay: Antifungal activity against Cryptococcus neoformans F10 after 48 to 72 hrs by broth microdilution method; format: functional; method in brief: as §1
[11] = system: Cryptococcus gattii species complex; assay: Antifungal activity against Cryptococcus gattii 1913ER after 48 to 72 hrs by broth microdilution method; format: functional, Cryptococcus bacillisporus; method in brief: as §2
[12] = system: Cryptococcus gattii species complex; assay: Antifungal activity against Cryptococcus gattii 196L/03 after 48 to 72 hrs by broth microdilution method; format: functional, Cryptococcus bacillisporus; method in brief: as §2
Cryptococcus neoformans [13] = assay: Antifungal activity against Cryptococcus neoformans LMM820 after 48 to 72 hrs by broth microdilution method; format: functional; method in brief: as §1
[14] = system: Cryptococcus gattii species complex; assay: Antifungal activity against Cryptococcus gattii LMM818 after 48 to 72 hrs by broth microdilution method; format: functional, Cryptococcus bacillisporus; method in brief: as §2
[15] = system: Cryptococcus gattii species complex; assay: Antifungal activity against Cryptococcus gattii L24/01 after 48 to 72 hrs by broth microdilution method; format: functional, Cryptococcus bacillisporus; method in brief: as §2
Cryptococcus neoformans [16] = assay: Antifungal activity against Cryptococcus neoformans WP after 48 to 72 hrs by broth microdilution method; format: functional; method in brief: as §1
[17] = Cytotoxicity against C57BL/6 mouse peritoneal macrophages assessed as cell viability measured after 48 hrs by MTT assay; format: cell-based; settings: C57BL/6, Peritoneal macrophage cell
Method in brief: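 Thioglycollate-elicited peritoneal macrophages from male C57BL/6 mice, 6–8 weeks old, in RPMI with 10% FBS. Seeded 1 x 10^5 cells/well, pre-incubated 24 h at 37°C. Exposed 48 h at 37°C, 5% CO2, to eight nonserial dilutions from 100 to 0.0128 µM, with 0.5% DMSO control. MTT read-out, % inhibition versus DMSO control. IC50 reported as median with 95% CI. Triplicate, two independent experiments.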

Cryptococcus neoformans [18] = assay: Antifungal activity against Cryptococcus neoformans 28JF after 48 to 72 hrs by broth microdilution method; format: functional; method in brief: as §1
[19] = system: Cryptococcus gattii species complex; assay: Antifungal activity against Cryptococcus gattii 23/10993 after 48 to 72 hrs by broth microdilution method; format: functional, Cryptococcus bacillisporus; method in brief: as §2
Vero = assay: Cytotoxicity against African green monkey Vero cells assessed as cell viability measured after 48 hrs by MTT assay; format: cell-based; settings: Chlorocebus sabaeus
Method in brief: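 VERO cells in D-MEM with 5% FBS, used up to 20 passages. Seeded 1 x 10^4 cells/well, pre-incubated 24 h at 37°C. Exposed 48 h at 37°C, 5% CO2, to eight nonserial dilutions from 100 to 0.0128 µM, with 0.5% DMSO control. MTT reduction read-out, corrected for background and blank. IC50 reported as median with 95% CI. Triplicate, two independent experiments.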

Cryptococcus neoformans [20] = assay: Antifungal activity against Cryptococcus neoformans 5396 after 48 to 72 hrs by broth microdilution method; format: functional; method in brief: as §1
[21] = system: Cryptococcus gattii species complex; assay: Antifungal activity against Cryptococcus gattii 547/OTTI-97-PI-10 after 48 to 72 hrs by broth microdilution method; format: functional, Cryptococcus bacillisporus; method in brief: as §2
[22] = system: Cryptococcus gattii species complex; assay: Antifungal activity against Cryptococcus gattii L27/01 after 48 to 72 hrs by broth microdilution method; format: functional, Cryptococcus bacillisporus; method in brief: as §2
[23] = system: Cryptococcus gattii species complex; assay: Ratio of compound MIC for Cryptococcus gattii L28/02 in presence of fluconazole to compound MIC for Cryptococcus gattii L28/02 in absence of fluconazole by checkerboard microtiter test; format: functional, Cryptococcus bacillisporus
Method in brief: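 Checkerboard microdilution: eight two-fold dilutions of test compound (0.11 to 15.6 µM) crossed with amphotericin B (0.025 to 3.9 µM, in DMSO) or fluconazole (0.48 to 62.5 µM, in water). Inoculum per CLSI M27-A3 in RPMI-MOPS pH 7.0, 1-5 x10^3 cells/mL. Growth 48 to 72 h. Effective MIC is the combination concentration giving complete inhibition. FICs derived from MICs in combination versus alone.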

Cryptococcus neoformans [24] = assay: Antifungal activity against Cryptococcus neoformans ATCC 28957 after 48 to 72 hrs by broth microdilution method; format: functional; method in brief: as §1
[25] = system: Cryptococcus gattii species complex; assay: Antifungal activity against Cryptococcus gattii 135L/03 after 48 to 72 hrs by broth microdilution method; format: functional, Cryptococcus bacillisporus; method in brief: as §2
Cryptococcus neoformans [26] = assay: Antifungal activity against Cryptococcus neoformans ATCC 24067 after 48 to 72 hrs by broth microdilution method; format: functional; method in brief: as §1
Cryptococcus neoformans [27] = assay: Antifungal activity against Cryptococcus neoformans 96806 after 48 to 72 hrs by broth microdilution method; format: functional; method in brief: as §1

COc1ccc(-c2csc(N/N=C/C3CCCCC3)n2)cc1
Ratio [1]: 52.63
MFC (Cryptococcus neoformans [2]): 3.9 µM (≈ 1.23 µg/mL)
MIC (Cryptococcus neoformans [2]): 2.2 µM (≈ 0.694 µg/mL)
MFC (Cryptococcus neoformans [3]): 7.8 µM (≈ 2.46 µg/mL)
MIC (Cryptococcus neoformans [3]): 3.5 µM (≈ 1.1 µg/mL)
MFC [4]: 1.9 µM (≈ 0.599 µg/mL)
MIC [4]: 1.4 µM (≈ 0.442 µg/mL)
MFC [5]: 7.8 µM (≈ 2.46 µg/mL)
MIC [5]: 4.2 µM (≈ 1.32 µg/mL)
MFC [6]: 3.9 µM (≈ 1.23 µg/mL)
MIC [6]: 2.9 µM (≈ 0.915 µg/mL)
MFC (Cryptococcus neoformans [7]): 3.9 µM (≈ 1.23 µg/mL)
MIC (Cryptococcus neoformans [7]): 1.9 µM (≈ 0.599 µg/mL)
MFC (Cryptococcus neoformans [8]): 7.8 µM (≈ 2.46 µg/mL)
MIC (Cryptococcus neoformans [8]): 1.9 µM (≈ 0.599 µg/mL)
selectivity ratio [9]: 52.6
MFC (Cryptococcus neoformans [10]): 3.9 µM (≈ 1.23 µg/mL)
MIC (Cryptococcus neoformans [10]): 2.2 µM (≈ 0.694 µg/mL)
MFC [11]: 3.9 µM (≈ 1.23 µg/mL)
MIC [11]: 2.2 µM (≈ 0.694 µg/mL)
MFC [12]: 3.9 µM (≈ 1.23 µg/mL)
MIC [12]: 2.9 µM (≈ 0.915 µg/mL)
MFC (Cryptococcus neoformans [13]): 7.8 µM (≈ 2.46 µg/mL)
MIC (Cryptococcus neoformans [13]): 3.2 µM (≈ 1.01 µg/mL)
MFC [14]: 7.8 µM (≈ 2.46 µg/mL)
MIC [14]: 4.5 µM (≈ 1.42 µg/mL)
MFC [15]: 3.9 µM (≈ 1.23 µg/mL)
MIC [15]: 2.9 µM (≈ 0.915 µg/mL)
MFC (Cryptococcus neoformans [16]): 3.9 µM (≈ 1.23 µg/mL)
MIC (Cryptococcus neoformans [16]): 3.2 µM (≈ 1.01 µg/mL)
IC50 [17]: > 100 µM
MFC (Cryptococcus neoformans [18]): 7.8 µM (≈ 2.46 µg/mL)
MIC (Cryptococcus neoformans [18]): 3.5 µM (≈ 1.1 µg/mL)
MFC [19]: 3.9 µM (≈ 1.23 µg/mL)
MIC [19]: 2.6 µM (≈ 0.82 µg/mL)
IC50 (Vero): > 100 µM
MFC (Cryptococcus neoformans [20]): 3.9 µM (≈ 1.23 µg/mL)
MIC (Cryptococcus neoformans [20]): 2.2 µM (≈ 0.694 µg/mL)
MFC [21]: 3.9 µM (≈ 1.23 µg/mL)
MIC [21]: 2.6 µM (≈ 0.82 µg/mL)
MFC [22]: 3.9 µM (≈ 1.23 µg/mL)
MIC [22]: 2.2 µM (≈ 0.694 µg/mL)
fractional inhibitory concentration index (FICI) [23]: 4.38
MFC (Cryptococcus neoformans [24]): 3.9 µM (≈ 1.23 µg/mL)
MIC (Cryptococcus neoformans [24]): 2.2 µM (≈ 0.694 µg/mL)
MFC [25]: 3.9 µM (≈ 1.23 µg/mL)
MIC [25]: 2.6 µM (≈ 0.82 µg/mL)
MIC (Cryptococcus neoformans [26]): 1.9 µM (≈ 0.599 µg/mL)
MFC (Cryptococcus neoformans [27]): 1.9 µM (≈ 0.599 µg/mL)
MIC (Cryptococcus neoformans [27]): 1.9 µM (≈ 0.599 µg/mL)

c1ccc(-c2csc(NN=C3CCCC3)n2)cc1
Ratio [1]: 29
MFC (Cryptococcus neoformans [2]): 7.8 µM (≈ 2.01 µg/mL)
MIC (Cryptococcus neoformans [2]): 1.6 µM (≈ 0.412 µg/mL)
MFC (Cryptococcus neoformans [3]): 7.8 µM (≈ 2.01 µg/mL)
MIC (Cryptococcus neoformans [3]): 3.2 µM (≈ 0.824 µg/mL)
MFC [4]: 1.9 µM (≈ 0.489 µg/mL)
MIC [4]: 1 µM (≈ 0.257 µg/mL)
MFC [5]: 3.9 µM (≈ 1 µg/mL)
MIC [5]: 2.7 µM (≈ 0.695 µg/mL)
MFC [6]: 3.9 µM (≈ 1 µg/mL)
MIC [6]: 2.2 µM (≈ 0.566 µg/mL)
MFC (Cryptococcus neoformans [7]): 1.9 µM (≈ 0.489 µg/mL)
MIC (Cryptococcus neoformans [7]): 1.9 µM (≈ 0.489 µg/mL)
MFC (Cryptococcus neoformans [8]): 3.9 µM (≈ 1 µg/mL)
MIC (Cryptococcus neoformans [8]): 1.2 µM (≈ 0.309 µg/mL)
selectivity ratio [9]: 29
MFC (Cryptococcus neoformans [10]): 7.8 µM (≈ 2.01 µg/mL)
MIC (Cryptococcus neoformans [10]): 2.2 µM (≈ 0.566 µg/mL)
MFC [11]: 7.8 µM (≈ 2.01 µg/mL)
MIC [11]: 1 µM (≈ 0.257 µg/mL)
MFC [12]: 7.8 µM (≈ 2.01 µg/mL)
MIC [12]: 2.2 µM (≈ 0.566 µg/mL)
MFC (Cryptococcus neoformans [13]): 3.9 µM (≈ 1 µg/mL)
MIC (Cryptococcus neoformans [13]): 2.2 µM (≈ 0.566 µg/mL)
MFC [14]: 3.9 µM (≈ 1 µg/mL)
MIC [14]: 3.4 µM (≈ 0.875 µg/mL)
MFC [15]: 7.8 µM (≈ 2.01 µg/mL)
MIC [15]: 1.7 µM (≈ 0.438 µg/mL)
MFC (Cryptococcus neoformans [16]): 3.9 µM (≈ 1 µg/mL)
MIC (Cryptococcus neoformans [16]): 3.2 µM (≈ 0.824 µg/mL)
IC50 [17]: > 100 µM
MFC (Cryptococcus neoformans [18]): 1.9 µM (≈ 0.489 µg/mL)
MIC (Cryptococcus neoformans [18]): 2.6 µM (≈ 0.669 µg/mL)
MFC [19]: 3.9 µM (≈ 1 µg/mL)
MIC [19]: 2.9 µM (≈ 0.746 µg/mL)
IC50 (Vero): > 100 µM
MFC (Cryptococcus neoformans [20]): 0.9 µM (≈ 0.232 µg/mL)
MIC (Cryptococcus neoformans [20]): 1.2 µM (≈ 0.309 µg/mL)
MFC [21]: 7.8 µM (≈ 2.01 µg/mL)
MIC [21]: 1.9 µM (≈ 0.489 µg/mL)
MFC [22]: 1.9 µM (≈ 0.489 µg/mL)
MIC [22]: 1.5 µM (≈ 0.386 µg/mL)
fractional inhibitory concentration index (FICI) [23]: 4.22
MFC (Cryptococcus neoformans [24]): 7.8 µM (≈ 2.01 µg/mL)
MIC (Cryptococcus neoformans [24]): 2.2 µM (≈ 0.566 µg/mL)
MFC [25]: 3.9 µM (≈ 1 µg/mL)
MIC [25]: 3.1 µM (≈ 0.798 µg/mL)
MIC (Cryptococcus neoformans [26]): 1.9 µM (≈ 0.489 µg/mL)
MFC (Cryptococcus neoformans [27]): 7.8 µM (≈ 2.01 µg/mL)
MIC (Cryptococcus neoformans [27]): 1.9 µM (≈ 0.489 µg/mL)

From ChEMBL document CHEMBL3616437, “Thiazole compounds with activity against Cryptococcus gattii and Cryptococcus neoformans in vitro” (Eur J Med Chem, 2015)
